Reference: ChEMBL document CHEMBL4513216, “Probing the Open Global Health Chemical Diversity Library for Multistage-Active Starting Points for Next-Generation Antimalarials” (ACS Infect Dis, 2020)

Assay: Toxicity liver stage against HepG2, at 10uM
Format: cell-based
Parameters: test concentration 10 uM, cell line HepG2-A16-CD81EGFP
Settings: human, HepG2-A16-CD81EGFP cells; read-out: INHIBITION
Method in brief: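 Uninfected HepG2-A16-CD81EGFP cells, 3 × 10^3 per well, 1536-well, plated on prespotted compound at 10 μM final, parasite-free screening media added to match infected plates; puromycin 10 μM positive, DMSO 0.5% negative; run in parallel with 48 h PbLuc assay at 37 °C, 5% CO2; viability by CellTiter-Glo luminescence, normalized to controls.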

Compound | cytotoxicity at 10 µM [%]
Cc1cccc(-c2noc([C@@H]3C[C@@H](O)CN3Cc3ccc(CO)o3)n2)c1 | 7.38
CNC(=O)C(C)(C)N1CCC[C@H]1C(=O)NCCN1CCOCC1 | 3.29
CC(C)(C)c1cc(C[C@H]2CNCC[C@H]2CC(=O)N2CCCCC2)no1 | -1.91
CC(C)(C)OC(=O)Cn1cccc(S(=O)(=O)N2CCCCCC2)c1=O | -2.28
CCSc1ccccc1C(=O)NCC1CCN(Cc2ccsc2)CC1 | -8.44
Cc1nccn1-c1ccc(=O)n(CCNC(=O)Cc2ccccc2)n1 | -4.17
CC(=O)N1CCCC2(CCN(Cc3ccc(Cl)c(F)c3)C2)C1 (stereo unspecified) | 9.58
Cn1cnc(S(=O)(=O)N2CCO[C@H]3[C@H](OCC4CC4)CC[C@@H]32)c1 | 8.31
Cc1cc(C(=O)N2CCc3c(CN(C)C)nn(C)c3C2)[nH]n1 | -3.25
O=C(c1ccnnc1)N1CCO[C@H]2[C@H](Oc3cccnc3)CC[C@@H]21 | 8.39
O=C(O)c1nnn(Cc2cccc(C(F)(F)F)c2)c1-c1ccncc1 | 1.93
O=c1[nH]c2nc(NC3CC3)ncc2c(=O)n1-c1ccc(F)cc1 | -4.06
CC(C)NC(=O)[C@H]1CN(Cc2ccccc2)C[C@@H]1C(=O)c1ccccc1 | 7.84
Cc1noc(C)c1-c1cccc(C2CN(S(=O)(=O)N(C)C)CCO2)n1 (stereo unspecified) | 11.4
Cc1ncccc1C(=O)N1CCC2(CCc3ccccc3C(=O)N2)C1 (stereo unspecified) | 4.28
CCCn1nc(C)c(CN(CCN(C)C)Cc2ccccn2)c1C | -0.641
CN([C@@H]1CCC[C@@H](n2ccnc2)[C@@H]1O)S(=O)(=O)c1cn(C)cn1 | 0.57
CN1CCC(c2cncc(Cl)n2)CC1 | 0.752
CCCc1cc(C(=O)N[C@@H]2CCC[C@@H](N3CCCC3)[C@@H]2O)no1 | -2.48
Cc1cnc(-c2nc(O)c3c(n2)CN(C(=O)C2CCOC2)CC3)cn1 (stereo unspecified) | -6.76
CC(=O)N1CCCC1c1cccc(Cc2ccc(F)cc2)n1 (stereo unspecified) | -1.98

Compound | cytotoxicity at 10 µM [%]
Cc1ncc(CNC(=O)CCc2cccc(F)c2)c(C2CCCN2C)n1 (stereo unspecified) | -6.82
Cc1ccc(C)c(-n2nnnc2SCN2CCCCC2=O)c1 | -47.3
CN(Cc1cc(Cl)c2c(c1)OCO2)Cc1cscn1 | -2.76
Cc1cc(C(=O)NCC2SCCc3ccccc32)no1 (stereo unspecified) | 3.41
COC(=O)NCC(=O)N(C)Cc1csc(C)n1 | 2.33
CC(C)OCCC(=O)NCC(c1c(F)cccc1F)N(C)C (stereo unspecified) | -1.19
CC1CCN(Cc2ccccc2CNC(=O)C2CNC(=O)N2)CC1 (stereo unspecified) | 2.16
CC1(C)CN(C(CNS(C)(=O)=O)c2ccc(Cl)cc2)CCO1 (stereo unspecified) | 9.12
COc1ccc(Br)c(NC(=O)NCc2ncnn2C)c1 | 5.41
CN(C)C1CCCN(C(=O)NCCc2cc(F)ccc2F)C1 (stereo unspecified) | -1.05
Cc1ccc(NC(=O)NC(C)(C)c2noc(C)n2)cc1 | 12.6
Cc1cnn(CC2CCCCN2C(=O)Cn2nc(C)c(Cl)c2C)c1 (stereo unspecified) | -6.24
CCn1ccnc1CN1CCN(CCc2ccccn2)CC1C (stereo unspecified) | -8.74
CN(C)c1ccnc(N2CCC(NCCOc3ccccc3)CC2)n1 | -4.99
O=C(Nc1ccccc1OC1CCOC1)c1cc[nH]n1 (stereo unspecified) | -1.57
COCCN(C(=O)c1c[nH]c2ncccc12)C1CCCC1 | -3.08
COc1ccccc1-c1noc(CNc2ccc(F)cc2OCCO)n1 | -37.7
CCC(C)Oc1cc(C(=O)Nc2nc(C)ns2)ccn1 (stereo unspecified) | -1.02
CC(C)(O)CN1CCN(C(=O)C2CSc3ccccc3O2)CC1 (stereo unspecified) | 2.16
CC(C)c1ccc(-n2cc(O)c(C(=O)O)n2)cc1 | -42.4
NC(=O)N1CCCN(C2CCCCc3ccccc32)CC1 (stereo unspecified) | -43.9

Compound | cytotoxicity at 10 µM [%]
Fc1cccc(-c2n[nH]cc2-c2nc(CN3CCOCC3)no2)c1 | -7.58
CCC(c1nc(CC(C)C)nn1-c1ccccn1)n1cccn1 (stereo unspecified) | -8.74
CCc1ncc(C(=O)N2CC(N3CCCCC3)C2)cn1 | -4.68
Cc1noc(C)c1CCCNC(=O)C1CCN(C(=O)C2CCC2)CC1 | 3.72
CC1(Cc2cccnc2)NCCc2[nH]cnc21 (stereo unspecified) | 12.1
COCCN1CC(c2nc(CSC)no2)CCC1=O (stereo unspecified) | -7.74
CSCC[C@@H](CO)n1ccnc1-c1ccncc1 | 7.21
Cc1[nH]nc(CCC(=O)N2CCOC(CCc3ccccc3)C2)c1C (stereo unspecified) | -10.8
O=C(Nc1ccccc1OCCc1ccccn1)NC1CCOCC1 | 2.43
COCC1CCN(S(=O)(=O)NCC2COc3ccccc3C2)CC1 (stereo unspecified) | 7.64
Cc1ccc(C)c(OCCNC(=O)[C@@H]2CCCCN2)c1 | 0.997
CC(C)CN1CCCn2nc(CNC(=O)NC(C)(C)C)cc2C1 | -4.54
O=C(Cn1c(=O)oc2ccccc21)N1Cc2cnn(CCO)c2C1 | 0.154
O=C(C1CCCO1)N1CCC(n2cc(-c3ccsc3)nn2)CC1 (stereo unspecified) | -4.18
O=C(c1cc(Cl)cc2cccnc12)N1CCN(CCO)CC1 | -2.07
CCc1nnc(NC(=O)Cc2c(C)nc(C)[nH]c2=O)s1 | -14.4
CN(CC1(O)CCCCC1)C1CCCN(Cc2noc(C3CC3)n2)C1 (stereo unspecified) | -17.3
CCc1nc(C2CCCN2C(=O)CCc2ccc3c(c2)OCO3)no1 (stereo unspecified) | -4.62
Cc1cccc(-c2nc(CN3CCCCC3Cn3cncn3)no2)c1 (stereo unspecified) | -3.2
Cc1noc(CCCC(=O)NC(C)c2ccccn2)n1 (stereo unspecified) | -10.9
CCc1ccc(C(=O)N2CCN(CCS(C)(=O)=O)CC2)o1 | -8.03

Compound | cytotoxicity at 10 µM [%]
CC(CNCc1ccc(F)cc1)Oc1ccccn1 (stereo unspecified) | 6.97
c1nc(CN2CCCC(Cc3ccc(NC4CCCC4)nn3)C2)c[nH]1 (stereo unspecified) | 3.6
CC(C)NC(=O)CC1COC2(CCN(Cc3cccnc3)CC2)C1 (stereo unspecified) | 0.405
Cc1ccc(CN2CC[C@H]3[C@H]2CCN3S(=O)(=O)C2CC2)s1 | 7.74
O=C(NC1CC1)[C@@H]1CN(Cc2ccc3c(c2)OCO3)C[C@H]2OCC[C@H]21 | -1.79
CN(C)CCN1CCC2(CCN(C(=O)c3ccncc3)CC2)C1=O | 0.0515
Cc1noc(C)c1CN1C[C@H](C)[C@]2(CCN(Cc3cccnc3)C2=O)C1 | 4.59
Cc1nc(Cn2c3c(ccc2=O)CC(NC(C)C)CC3)cs1 (stereo unspecified) | 6.39
Cc1cc(N(C)C)nc(C2CCCNC2)n1 (stereo unspecified) | -3.55
c1cnc(N2CC3(CCN(Cc4cccnc4)C3)C2)nc1 | -4.87
CO[C@@H]1CCN(S(=O)(=O)N(C)C)[C@@H]2CN(Cc3ccncc3)C[C@@H]21 | 15.1
CCn1ncc2c1C(COCC1CC1)N(Cc1ccccn1)CC2 (stereo unspecified) | 10.9
CCn1ncc2c1C(COCC1CC1)N(Cc1nccs1)CC2 (stereo unspecified) | 10.6
CC(C)NC(=O)CC1COC2(CCN(Cc3ccsc3)CC2)C1 (stereo unspecified) | -1.6
Cc1ccc(CN2CC[C@H]3NC(=O)CC[C@@H]32)o1 | -5.28
CN(C)Cc1nc2c(o1)CN(C(=O)NCc1cccc(F)c1)C2 | 5.32
CC=C(C)C(=O)NS(=O)(=O)c1ccc(C(F)(F)F)cn1 | 3.95
CC(C)NC(=O)CC1[C@H]2CN(C(=O)Cc3ccccn3)C[C@@H]12 (stereo partly specified) | 12
